# Measurements of several laboratories.
# HRH1: Histamine H1 receptor (HRH1, Homo sapiens, UniProt P35367)
# CA9: Carbonic anhydrase 9 (CA9, Homo sapiens, UniProt Q16790)
# CHRNA9: Neuronal acetylcholine receptor subunit alpha-9 (CHRNA9, Homo sapiens, UniProt Q9UGM1)
# MAOB: Amine oxidase [flavin-containing] B (MAOB, Homo sapiens, UniProt P27338)
# emrE: emrE (Escherichia coli, UniProt P23895)
SMILES,target,assay,system,conditions,endpoint,value
CCCCC1CNC2CCc3ccc(OC)cc3C12 (racemic),HRH1,"ligand displacement, radioligand",,,Ki,0.135 µM
CN1CC[C@@]2(C)c3cc(OC(=O)Nc4ccccc4)ccc3N(C)[C@@H]12,"Retinaldehyde dehydrogenase 3 (ALDH1A3, Homo sapiens, UniProt P47895)","enzyme activity, inhibitor",,,IC50,< 10 µM
N#C[Se]CCCCOc1ccc2c(-c3ccccc3)cc(=O)oc2c1,CA9,"enzyme activity, inhibitor, stopped-flow",,,Ki,0.211 µM
CCC[N+]1(CC)CCN(c2ccc(C#N)cc2)CC1,CHRNA9,"ion current, agonist, two-electrode voltage clamp",,oocytes,EC50,1.9 µM
CCOC(=O)c1ccc(OC(=O)CCCCCN=C(N)N)cc1,"Urokinase-type plasminogen activator (PLAU, Homo sapiens, UniProt P00749)","enzyme activity, inhibitor",,,IC50,0.0236 µM
CC[C@H](C)[C@H](NC(=O)[C@H](C)NC(=O)[C@H](CCC(=O)O)NC(=O)[C@H](Cc1c[nH]cn1)NC(=O)[C@H](CC(C)C)NC(=O)[C@@H](NC(=O)[C@H](Cc1ccccc1)NC(=O)[C@H](CO)NC(=O)[C@@H](NC(=O)[C@H](CC(C)C)NC(=O)[C@H](CC(=O)O)NC(=O)[C@H](CC(C)C)NC(=O)[C@@H]1CCCN1)[C@@H](C)O)C(C)C)C(=O)O,MAOB,"enzyme activity, inhibitor, fluorescence",,,IC50,1900 µM
Cc1nccc2c1[nH]c1ccccc12,emrE,"binding, fluorescence",,,Kd,46 µM
CC[C@H](C)[C@H](N)C(=O)N1CCC[C@H]1C(=O)N1CCC[C@H]1C(=O)NCC(=O)N[C@H](C(=O)N1CCC[C@H]1C(=O)N[C@@H](Cc1ccc(O)cc1)C(=O)O)C(C)C,MAOB,"enzyme activity, inhibitor, fluorescence",,,IC50,9410 µM
COc1cc2c(cc1OC)CN(CCc1ccc(NC(=O)c3cccc4c(=O)c5cccc(OC)c5[nH]c34)cc1)CC2,HRH1,cell-free assay,,,Ki,> 10 µM
CC1=C(O)C(=O)C=C2C1=CC=C1[C@@]2(C)CC[C@@]2(C)[C@@H]3C[C@](C)(C(=O)O)CC[C@]3(C)CC[C@]12C,"Cytochrome P450 3A5 (CYP3A5, Homo sapiens, UniProt P20815)","binding, BLI",SAS,,Kd,2.07 µM
CCC[N+]1(C)CCN(c2ccccc2)CC1,CHRNA9,"ion current, agonist, two-electrode voltage clamp",,oocytes,EC50,60 µM
Cc1c(Cl)c(=O)oc2cc(OCCCC[Se]C#N)ccc12,CA9,"enzyme activity, inhibitor, stopped-flow",,,Ki,0.0429 µM
C[n+]1ccc(-c2cc[n+](C)cc2)cc1,emrE,"binding, fluorescence",,,Kd,73 µM
